Consider 2 compounds from ChEMBL document CHEMBL4017501, “Paralog Specificity Determines Subcellular Distribution, Action Mechanism, and Anticancer Activity of TRAP1 Inhibitors” (J Med Chem, 2017).

Data set [1] can be described thus: Cytotoxicity against human corneal cells assessed as reduction in cell viability at 5 to 20 uM after 24 hrs by MTT assay. In kind it is cell-based. In outline: (§1)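 Corneal cells kept in corneal medium; hepatocytes isolated from 8-week-old BALB/c mice and kept in M199/EBSS with 10% FBS. Cells given a range of drug concentrations for 24 h. MTT absorbance read at 595 nm and normalized to DMSO; two independent experiments in duplicate, mean ± SEM.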

Data set [2] concerns the target T1, Heat shock protein HSP90 (Homo sapiens, UniProt P07900+P08238). Put plainly: Inhibition of HSP90 in human HeLa cells assessed as induction of HSP70 protein expression at 10 uM after 6 hrs by Western blot method. The data set is classed as cell-based.
In data set [3] the target is T1, Heat shock protein HSP90. Put plainly: Inhibition of HSP90 in human PC3 cells assessed as induction of HSP70 protein expression at 10 uM after 6 hrs by Western blot method. In kind it is cell-based.
The test system of another data set is Hepatocyte. Put plainly: Cytotoxicity against mouse primary hepatocytes assessed as reduction in cell viability at 5 to 20 uM after 24 hrs by MTT assay. In kind it is cell-based. An outline of the steps:
as §1

The target of data set [4] is Heat shock protein HSP 90-alpha (Homo sapiens, UniProt P07900). Put plainly: Inhibition of FITC3-labeled PU-H71 binding to recombinant HSP90alpha (unknown origin) after 24 hrs by fluorescence polarization assay.
The target in data set [5] is T2, Heat shock protein 75 kDa, mitochondrial (Homo sapiens, UniProt Q12931).
T2 sequence (Q12931 whole entry): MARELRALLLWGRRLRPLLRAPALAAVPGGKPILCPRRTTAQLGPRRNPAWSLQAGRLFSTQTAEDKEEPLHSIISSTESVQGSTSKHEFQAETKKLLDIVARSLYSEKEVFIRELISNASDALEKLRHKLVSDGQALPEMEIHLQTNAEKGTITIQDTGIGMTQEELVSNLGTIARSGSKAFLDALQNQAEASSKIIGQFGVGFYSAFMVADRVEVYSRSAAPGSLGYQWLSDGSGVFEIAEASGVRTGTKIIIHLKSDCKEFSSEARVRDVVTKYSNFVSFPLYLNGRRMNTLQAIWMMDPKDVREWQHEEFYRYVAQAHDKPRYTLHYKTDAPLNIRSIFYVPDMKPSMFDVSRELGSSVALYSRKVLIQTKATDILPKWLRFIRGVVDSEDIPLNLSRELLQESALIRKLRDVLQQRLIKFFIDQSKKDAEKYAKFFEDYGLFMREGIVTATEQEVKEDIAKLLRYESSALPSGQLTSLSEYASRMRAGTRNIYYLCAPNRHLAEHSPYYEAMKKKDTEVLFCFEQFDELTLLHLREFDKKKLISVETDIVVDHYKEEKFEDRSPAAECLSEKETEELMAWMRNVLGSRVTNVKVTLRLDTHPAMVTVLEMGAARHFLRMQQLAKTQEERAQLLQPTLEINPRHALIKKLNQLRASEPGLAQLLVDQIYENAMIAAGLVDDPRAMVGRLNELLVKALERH
Put plainly: Inhibition of FITC3-labeled PU-H71 binding to recombinant human N-terminal His6-tagged TRAP1 (60 to 561 residues) expressed in Escherichia coli BL21(DE3) after 24 hrs by fluorescence polarization assay. An outline of the steps: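 Recombinant TRAP1 (100 nM) incubated with 10 nM 1-FITC3 probe and varying inhibitor concentrations for 24 h at 4 °C. Buffer: PBS-type salts with 1 mM DTT, 2 mM MgCl2, 0.1 mg/mL BSA, 0.05% NP40, pH 7.3. Polarization (mP) scaled to maximum and minimum values; mean ± SEM of two independent experiments.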

With `CO[C@H]1/C=C\C=C(/C)C(=O)NC2=CC(=O)C(NCCN(C)C)=C(C[C@@H](C)C[C@H](OC)[C@H](O)[C@@H](C)/C=C(\C)[C@@H]1OC(N)=O)C2=O` [ALVESPIMYCIN], the Activity entry (in data set [1]; with Hepatocyte) was “Toxic” throughout. Besides, the “inhibition (INH)” value at Heat shock protein HSP90 [2] and on Heat shock protein HSP90 [3] was “Active” each time.
In the case of `Nc1nc(Cl)c2cnn(Cc3ccc4c(c3)OCO4)c2n1`, the IC50 was found to be 8.93 µM in data set [4] and 6.34 µM in data set [5].
